This is an account of results in ChEMBL document CHEMBL1129364, “Pyrrolobenzothiazepinones and pyrrolobenzoxazepinones: novel and specific non-nucleoside HIV-1 reverse transcriptase inhibitors with antiviral activity” (J Med Chem, 1996).

Active and inactive are the calls of the source. No cut-off for these calls is given here.

For assay [1], the target named is Human immunodeficiency virus type 1 reverse transcriptase (Human immunodeficiency virus 1, UniProt Q72547). Nature of the assay: (§1) Compound was tested for Inhibition of HIV-1 RT activity. In a few lines: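 Recombinant HIV-1 RT (0.1 unit), 37 °C for 30 min in 50 mM Tris·HCl pH 8.2, 1 mM DTT, 80 mM KCl, 12 mM MgCl2, 0.01% Triton X-100. Template-primer poly(rA)/(dT)12-18 with [3H]dTTP or poly(rC)/(dG)12-18 with [3H]dGTP. Compounds added in DMSO (10% final). Stopped with 20% TCA; precipitate counted. IC50 is the mean of at least three experiments.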

For assay [2], the system named is CEM-SS. Nature of the assay: Cytotoxic concentration against 50% survival of uninfected untreated control CEM-SS cells. Type of assay: cell-based. As to conditions: Homo sapiens.
A short description of assay [3]: Selective index is the ratio between IC50 and EC50. Type of assay: functional. In short, it runs like this:
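Selectivity index calculated as CEM-SS cytotoxic IC50 divided by anti-HIV-1 EC50.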

A short description of assay [4]: (§2) Effective concentration against 50% survival of HIV -1 infected cells relative to uninfected untreated control (in vitro anti HIV-1 activity). Type of assay: functional. As to conditions: Human immunodeficiency virus 1. In a few lines:
(§3)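 HIV-1-infected CEM T4 lymphocytes were scored for protection from cell death. […] An AZT-treated positive control was run at the same time.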

Assay [5] in a line: Effective concentration against 50% survival of HIV -1 infected cells relative to uninfected untreated control (in vitro anti HIV-1 activity); NA =' Not active'. It counts as functional, Human immunodeficiency virus 1. In a few lines: as §3
Assay [6] concerns CEM-SS. The assay is described as §2. It counts as functional, cell-based. The conditions noted are these: Homo sapiens. In a few lines:
as §3

In assay [7] the test system is MT4. Nature of the assay: IC50 value determined from the inhibition of HIV strain HIV-1 (6R), activity tested on MT-4 cell lines. Type of assay: functional, cell-based. The conditions noted are these: Homo sapiens.
Assay [8] in a line: SI - selectivity index determined from the ratio of IC50 to the ED50 determined on MT-4 cell lines of AZT-sensitive HIV strain. It counts as functional, MT4.
Assay [9] has as its system CEM-SS. Nature of the assay: ED50 value determined from the inhibition of HIV strain HIV-1 RF, activity tested on CEM-SS cell lines. It counts as functional. The conditions noted are these: Homo sapiens, read-out: ED50 (the source's name).
In assay [10] the test system is Human immunodeficiency virus 2. Nature of the assay: In vitro inhibitory activity against HIV-2 (ROD) HIV strain; NT ='Not active'. Type of assay: functional, organism-based. In short, it runs like this: (§4)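 ED50 measured against a panel of viruses in MT-2, MT-4 and CEM-SS cells. The panel comprised HIV-1 (6S) and (6R), the pyridinone-resistant strain A-17, HIV-1 IIIB, HIV-1 RF, a diphenyl sulfone-resistant HIV, N119, SIV MAC 251 and HIV-2 ROD.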

A short description of assay [11]: Selectivity index is the ratio between IC50 and ED50 from HIV-1 (6R) on MT-4 cell lines. Type of assay: functional, MT4.
Assay [12] has as its system MT4. Nature of the assay: IC50 value determined from the inhibition of HIV strain HIV-1(IIIB), activity tested on MT-4 cell lines. Type of assay: functional, cell-based. The conditions noted are these: Homo sapiens.
Assay [13] deals with CEM-SS. Nature of the assay: IC50 value determined from the inhibition of HIV strain HIV-1 RF, activity tested on CEM-SScell lines. Type of assay: functional, cell-based. As to conditions: Homo sapiens. In a few lines: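 Cell-protection assay: HIV-1-infected T4 lymphocytes (CEM-SS) scored for survival. The value is the drug concentration giving 50% survival of infected cells relative to uninfected untreated controls. An AZT-treated positive control was run at the same time under identical conditions. Details follow a previously reported procedure.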

Assay [14] concerns MT4. Nature of the assay: ED50 value determined from the inhibition of HIV strain AZT-sensitive activity tested on MT-4 cell lines. Type of assay: functional. As to conditions: Homo sapiens, read-out: ED50 (the source's name).
Assay [15] concerns MT4. Nature of the assay: IC50 value determined from the inhibition of HIV strain AZT-sensitive activity tested on MT-4 cell lines. It counts as functional, cell-based. The conditions noted are these: Homo sapiens.
The subject of assay [16] is MT4. Nature of the assay: ED50 value determined from the inhibition of HIV strain HIV-1(IIIB), activity tested on MT-4 cell lines. Type of assay: functional. As to conditions: Homo sapiens, read-out: ED50 (the source's name).
Assay [17] deals with MT4. Nature of the assay: ED50 value determined from the inhibition of HIV strain HIV-1 (6R), activity tested on MT-4 cell lines. It counts as functional. The conditions noted are these: Homo sapiens, read-out: ED50 (the source's name).
Assay [18] is described as follows: Selective index is the ratio between IC50 and EC50 from CEM-SS cells. It counts as functional.
Assay [19] in a line: Selectivity index is the ratio between IC50 and ED50 from HIV-1 (IIIB) on MT-4 cell lines. It counts as functional, MT4.
Assay [20] deals with Human immunodeficiency virus 1. Nature of the assay: In vitro inhibitory activity against HIV-1 (A-17) HIV strain; NT ='Not active'. Type of assay: functional, organism-based. In a few lines:
as §4

The nature of assay [21]: Effective concentration against 50% survival of HIV -1 infected cells relative to uninfected untreated control (in vitro anti HIV-1 activity); NA ='Not active'. Type of assay: functional, Human immunodeficiency virus 1. In short, it runs like this: as §3
The subject of assay [22] is Human immunodeficiency virus 2. Nature of the assay: Inhibitory activity against HIV-2 (ROD); NA ='Not active'. Type of assay: functional, organism-based. In short, it runs like this: as §4
Assay [23] relates to Human immunodeficiency virus 1. Nature of the assay: Effective dose against HIV-1 (IIIB strain); NA ='Not active'. It counts as functional, organism-based. In short, it runs like this: as §4
Assay [24] deals with Human immunodeficiency virus 1. Nature of the assay: Inhibitory activity against HIV-1 (A-17 cell lines); NA ='Not active'. It counts as functional, organism-based. In a few lines: as §4
Assay [25] has as its system Human immunodeficiency virus 1. Nature of the assay: Effective dose against AZT resistant strain; NA ='Not active'. Type of assay: functional, organism-based.
Assay [26] has as its system MT2. Nature of the assay: ED50 value determined from the inhibition of HIV strain AZT-sensitive activity tested on MT-2 cell lines. It counts as functional. As to conditions: Homo sapiens, read-out: ED50 (the source's name).
The test system of assay [27] is MT2. Nature of the assay: IC50 value determined from the inhibition of HIV strain AZT-sensitive activity tested on MT-2 cell lines. Type of assay: functional, cell-based. The conditions noted are these: Homo sapiens.
Assay [28] addresses Human immunodeficiency virus type 1 protease (Human immunodeficiency virus 1, UniProt Q72874). The assay is described as §1. In short, it runs like this: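 Recombinant HIV-1 RT (0.1 unit) was incubated 30 min at 37 °C in 50 mM Tris·HCl pH 8.2 with 1 mM DTT, 80 mM KCl, 12 mM MgCl2 and 0.01% Triton X-100. Template-primer was poly(rA)/(dT)12-18 with [3H]dTTP or poly(rC)/(dG)12-18 with [3H]dGTP. DMSO was 10% final. Reactions were stopped with TCA and precipitated radioactivity counted. IC50 is the mean of at least three experiments.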

In assay [1], `CCC1(c2ccccc2)Sc2c(Cl)cccc2-n2cccc2C1=O` (stereo unspecified) showed an IC50 of 500 µM.

`CCC1(c2ccccc2)C(=O)c2cccn2-c2ccccc2S1(=O)=O` (stereo unspecified) displayed an IC50 in [1] above 300 µM.

Consider `CC(C)=CCC1(c2ccccc2)Oc2ccccc2-n2cccc2C1=O` (stereo unspecified), for which the IC50 in assay [1] is above 500 µM; in the assay with CEM-SS [2], 120 µM.

Turning to `CCC1(c2ccc3ccccc3c2)Oc2ccccc2-n2cccc2C1=O` (stereo unspecified), the SI in [3] came to 44. Also, the IC50 in assay [1] was found to be 0.5 µM; in the assay on CEM-SS [2] it was 37.3 µM. Besides, in assay [4], the EC50 turned out to be 0.85 µM.

Consider `CCC1(c2ccccc2)Sc2cccc(Cl)c2-n2cccc2C1=O` (stereo unspecified), for which the IC50 in [1] was 600 µM; in assay [5], “Not Active”.

Turning to `CCC1Oc2ccccc2-n2cccc2C1=O` (stereo unspecified), the IC50 in [1] amounted to 100 µM.

Take `Cc1cn([C@H]2C[C@H](N=[N+]=[N-])[C@@H](CO)O2)c(=O)[nH]c1=O` [ZIDOVUDINE]: the SI in [3] was 526. The compound further gave an IC50 in the assay on CEM-SS [2] above 1 µM. The compound also gave an EC50 with CEM-SS [6] of 0.0019 µM.

In assay [1], `CCC1(c2ccccc2)Oc2cc3ccccc3cc2-n2cccc2C1=O` (stereo unspecified) came in with an IC50 of 150 µM.

With `O=C1c2cccn2-c2cc3ccccc3cc2OC1c1ccccc1` (stereo unspecified), the half-inhibitory concentration (IC50) in assay [1] was above 300 µM.

In turn, `CCC1(c2ccccc2)C(=O)c2cccn2-c2ccccc2[S+]1[O-]` (stereo unspecified) registered an IC50 in assay [1] of 500 µM.

Turning to `CCCC1(c2ccccc2)Oc2ccccc2-n2cccc2C1=O` (stereo unspecified), the IC50 was 500 µM in assay [1] and above 150 µM in the assay on CEM-SS [2].

As to `C=CCC1(c2ccccc2)Oc2ccccc2-n2cccc2C1=O` (stereo unspecified), in [3], the SI is 9. Besides, the figures for the IC50 (in assay [1]; in the assay with CEM-SS [2]) were 25 µM and 6.4 µM, respectively. Further, in assay [4], the EC50 turned out to be 0.71 µM.

The compound `O=C1c2cccn2-c2ccccc2OC1c1ccc2ccccc2c1` (stereo unspecified) displayed an IC50 in assay [1] above 300 µM.

Take `CCC1(c2ccccc2)Oc2ccccc2-n2cccc2C1=O` (stereo unspecified): the IC50 in the assay with MT4 [7] was determined as 2.9 µM; in assay [1], 0.25 µM; in the assay on CEM-SS [2] it was 4.9 µM; with MT4 [12] it was 3.31 µM; with CEM-SS [13], 10.4 µM; with MT4 [15] it was 3.3 µM. Further, the SI in assay [8] was 8; in assay [11] it was 1.7; in assay [18], 10.4; in assay [19], 25. Moreover, the EC50 in the assay on CEM-SS [9] is 0.12 µM; in [4] it was 0.47 µM; in the assay on MT4 [14], 0.42 µM; in the assay on MT4 [16], 0.13 µM; in the assay on MT4 [17], 1.6 µM. The result in assay [10] and in assay [20] was inactive.

Turning to `CCC1(c2ccccc2)Sc2ccc(C)cc2-n2cccc2C1=O` (stereo unspecified), the IC50 in assay [1] was above 600 µM; in [21] it was “Not Active”.

In turn, `C=CCC1(CC)Oc2ccccc2-n2cccc2C1=O` (stereo unspecified) yielded an IC50 in assay [1] of 5 µM.

For `CCC1(c2ccccc2)Sc2ccccc2-n2cccc2C1=O` (stereo unspecified), the result in assay [22], in assay [23], in assay [24] and in assay [25] was inactive. For the same compound, the SI in [3] was 55.2. The IC50 in assay [1] was determined as 15 µM; in the assay with CEM-SS [2], 100 µM; in the assay with MT2 [27], 110 µM. For the same compound, the figures for the EC50 (in assay [4]; in the assay with MT2 [26]) were 1.8 µM and 8.7 µM, respectively.

With `CCC1(CC=C(C)C)Oc2ccccc2-n2cccc2C1=O` (stereo unspecified), the SI in assay [3] was 35. Besides, in the assay with CEM-SS [2], the midpoint of inhibition, the IC50, lay at 45.2 µM. In addition, the EC50 in assay [4] came to 1.35 µM.

Turning to `CC1(c2ccccc2)Sc2ccccc2-n2cccc2C1=O` (stereo unspecified), in [1], the IC50 stood at 5 µM. The compound further had an EC50 in assay [4] of 0.81 µM.

Take `CC1(c2ccccc2)Oc2ccccc2-n2cccc2C1=O` (stereo unspecified): in assay [3], the SI was 19.7. Further, the IC50 in assay [1] was determined as 10 µM; with CEM-SS [2], 6.9 µM. This compound came in with an EC50 in assay [4] of 0.35 µM.

Consider `CCc1cc(NCc2nc3c(Cl)ccc(Cl)c3o2)c(O)nc1C` [L-697661], for which, in assay [1], the IC50 turned out to be 0.15 µM.

For `O=C1c2cccn2-c2ccccc2SC1c1ccccc1` (stereo unspecified), the IC50 in assay [1] was 100 µM; with CEM-SS [2], 18.3 µM.

Take `CCOC1=C(c2ccccc2)Oc2ccccc2-n2cccc21`: the IC50 in assay [28] was above 300 µM.

As for `O=C1c2cccn2-c2ccccc2OC1(CC1CC1)c1ccccc1` (stereo unspecified), the values for the IC50 (in assay [1]; with CEM-SS [2]) were above 500 µM and 11.8 µM, respectively.

`CCCC1(CC)Oc2ccccc2-n2cccc2C1=O` (stereo unspecified) registered an IC50 in [1] of 10 µM.

In the case of `O=C1c2cccn2-c2ccccc2OC1c1ccccc1` (stereo unspecified), the IC50 in assay [1] was above 300 µM.
